Assay [1] has as its system MDA-MB-435 (human). The assay is described as follows: Antitumor activity against human MDA-MB-435 cells xenografted in NCR/NU NU mouse assessed as tumor volume measured on day 14 initially dosed at 5 mg/kg, ip qd x 5/week for 2 weeks and was gradually increased to 6 mg/kg x 5/week for 2 weeks and adjusted to 6 mg/kg qd x 3/week for 1 week schedule. (In general: In xenograft studies the graft and the host belong to different species.)

Assay [2] in a line: Cytotoxicity against camptothecin-resistant human CPT-K5 cells after MTT assay. In kind it is functional, cell-based. Put shortly: (§1)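 Suspension cultures at 37 °C, 5% CO2, in RPMI with 10% heat-inactivated FBS, 2 mM L-glutamine, penicillin and streptomycin. Continuous 4-day exposure to a range of drug concentrations, then MTT read-out to give IC50. Drug-free control included. At least two runs, six replicate wells each.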

Assay [3] can be described thus: Cytotoxicity against human RPMI8402 cells after MTT assay. In kind it is functional, cell-based. Conditions: RPMI 8402. Put shortly:
as §1
In general terms: Formazan colour is commonly taken as a measure of viable cells.

The next assay deals with P388. The assay is described as follows: Cytotoxicity against mouse P388 cells after MTT assay. In kind it is functional, cell-based. Put shortly:
as §1

The nature of assay [4]: Cytotoxicity against camptothecin-resistant and TOP1 deficient mouse P388/CPT45 cells after MTT assay. Conditions: P388CPT45. In kind it is functional, cell-based. Put shortly: as §1
Assay [5] concerns MDA-MB-435 (human). Briefly: Antitumor activity against human MDA-MB-435 cells xenografted in NCR/NU NU mouse assessed as tumor volume measured on day 49 initially dosed at 5 mg/kg, ip qd x 5/week for 2 weeks and was gradually increased to 6 mg/kg x 5/week for 2 weeks and adjusted to 6 mg/kg qd x 3/week for 1 week schedule.
Assay [6] can be described thus: Cytotoxicity against multidrug resistant human KBV-1 cells overexpressing MDR1 after MTT assay. Conditions: KB-V1. In kind it is functional, cell-based. Put shortly:
(§2)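 IC50 after continuous 4-day exposure to varying drug concentrations, with MTT read at the end of day 4. A drug-free control was included. At least two runs, each in six replicate wells.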

The test system of assay [7] is MDA-MB-435 (human). Briefly: Antitumor activity against human MDA-MB-435 cells xenografted in NCR/NU NU mouse assessed as tumor volume measured on day 35 initially dosed at 5 mg/kg, ip qd x 5/week for 2 weeks and was gradually increased to 6 mg/kg x 5/week for 2 weeks and adjusted to 6 mg/kg qd x 3/week for 1 week schedule.
Assay [8] in a line: Cytotoxicity against human KB3-1 cells after MTT assay. Particulars: KB 3-1. Format: functional, cell-based. Put shortly: as §2
The subject of assay [9] is MDA-MB-435 (human). Briefly: Antitumor activity against human MDA-MB-435 cells xenografted in NCR/NU NU mouse assessed as tumor volume measured on day 21 initially dosed at 5 mg/kg, ip qd x 5/week for 2 weeks and was gradually increased to 6 mg/kg x 5/week for 2 weeks and adjusted to 6 mg/kg qd x 3/week for 1 week schedule.
Assay [10] is described as follows: Cytotoxicity against multidrug resistant human KBH5.0 cells overexpressing BCRP after MTT assay. Particulars: KBH5.0 cell. In kind it is functional, cell-based. Put shortly:
as §2

Assay [11] has as its system MDA-MB-435 (human). The assay is described as follows: Antitumor activity against human MDA-MB-435 cells xenografted in NCR/NU NU mouse assessed as tumor volume measured on day 42 initially dosed at 5 mg/kg, ip qd x 5/week for 2 weeks and was gradually increased to 6 mg/kg x 5/week for 2 weeks and adjusted to 6 mg/kg qd x 3/week for 1 week schedule.
For assay [12], the system named is MDA-MB-435 (human). Briefly: Antitumor activity against human MDA-MB-435 cells xenografted in NCR/NU NU mouse assessed as tumor volume measured on day 28 initially dosed at 5 mg/kg, ip qd x 5/week for 2 weeks and was gradually increased to 6 mg/kg x 5/week for 2 weeks and adjusted to 6 mg/kg qd x 3/week for 1 week schedule.
In assay [13] the target is T1, DNA topoisomerase 1 (Homo sapiens) (UniProt P11387).
T1 sequence (whole entry): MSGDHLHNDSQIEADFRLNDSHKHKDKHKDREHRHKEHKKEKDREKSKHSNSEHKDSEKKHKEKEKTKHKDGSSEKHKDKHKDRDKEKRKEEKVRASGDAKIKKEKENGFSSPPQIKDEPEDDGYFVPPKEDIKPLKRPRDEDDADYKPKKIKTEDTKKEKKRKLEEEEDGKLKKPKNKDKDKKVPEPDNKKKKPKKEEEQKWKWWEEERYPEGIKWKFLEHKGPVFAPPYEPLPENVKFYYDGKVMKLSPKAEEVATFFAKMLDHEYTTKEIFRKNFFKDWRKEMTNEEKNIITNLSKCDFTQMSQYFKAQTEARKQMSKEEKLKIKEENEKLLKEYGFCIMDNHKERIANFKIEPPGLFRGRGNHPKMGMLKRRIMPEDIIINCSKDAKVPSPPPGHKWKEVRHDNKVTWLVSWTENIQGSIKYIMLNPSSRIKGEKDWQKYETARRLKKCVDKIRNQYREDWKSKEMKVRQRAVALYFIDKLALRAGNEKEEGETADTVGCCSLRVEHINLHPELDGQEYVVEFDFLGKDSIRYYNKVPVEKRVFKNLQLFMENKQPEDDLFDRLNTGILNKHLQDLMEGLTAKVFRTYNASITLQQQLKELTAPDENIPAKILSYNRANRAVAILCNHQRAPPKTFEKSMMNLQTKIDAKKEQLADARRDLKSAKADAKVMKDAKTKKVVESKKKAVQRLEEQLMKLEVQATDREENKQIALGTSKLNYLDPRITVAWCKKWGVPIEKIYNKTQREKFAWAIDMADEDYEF
Briefly: Inhibition of human topoisomerase 1 mediated DNA cleavage assessed as effective drug concentration causing 10% YepG plasmid cleavage relative to camptothecin. Particulars: in the assay text read “relative to topotecan” for “relative to camptothecin”. Put shortly:
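Stopped with SDS and proteinase K, 1 h at 37 °C. Alkali-denatured with NaOH/EDTA/sucrose/bromophenol blue, then run on neutral agarose gel.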

The subject of assay [14] is MDA-MB-435 (human). The assay is described as follows: Antitumor activity against human MDA-MB-435 cells xenografted in NCR/NU NU mouse assessed as tumor volume measured on day 7 initially dosed at 5 mg/kg, ip qd x 5/week for 2 weeks and was gradually increased to 6 mg/kg x 5/week for 2 weeks and adjusted to 6 mg/kg qd x 3/week for 1 week schedule.
The subject of assay [15] is MDA-MB-435 (human). The assay is described as follows: Antitumor activity against human MDA-MB-435 cells xenografted in NCR/NU NU mouse assessed as tumor volume measured on day 7 initially dosed at 5 mg/kg, ip qd x 5/week for 1 week and dose schedule adjusted to achieve total dose of 301 mg/kg.
For assay [16], the system named is MDA-MB-435 (human). The assay is described as follows: Antitumor activity against human MDA-MB-435 cells xenografted in NCR/NU NU mouse assessed as tumor volume measured on day 21 initially dosed at 5 mg/kg, ip qd x 5/week for 1 week and dose schedule adjusted to achieve total dose of 301 mg/kg.
Assay [17] relates to MDA-MB-435 (human). The assay is described as follows: Antitumor activity against human MDA-MB-435 cells xenografted in NCR/NU NU mouse assessed as tumor volume measured on day 49 initially dosed at 5 mg/kg, ip qd x 5/week for 1 week and dose schedule adjusted to achieve total dose of 301 mg/kg.
The test system of assay [18] is MDA-MB-435 (human). The assay is described as follows: Antitumor activity against human MDA-MB-435 cells xenografted in NCR/NU NU mouse assessed as tumor volume measured on day 14 initially dosed at 5 mg/kg, ip qd x 5/week for 1 week and dose schedule adjusted to achieve total dose of 301 mg/kg.
For assay [19], the system named is MDA-MB-435 (human). Briefly: Antitumor activity against human MDA-MB-435 cells xenografted in NCR/NU NU mouse assessed as tumor volume measured on day 42 initially dosed at 5 mg/kg, ip qd x 5/week for 1 week and dose schedule adjusted to achieve total dose of 301 mg/kg.
Assay [20] has as its system MDA-MB-435 (human). Briefly: Antitumor activity against human MDA-MB-435 cells xenografted in NCR/NU NU mouse assessed as tumor volume measured on day 35 initially dosed at 5 mg/kg, ip qd x 5/week for 1 week and dose schedule adjusted to achieve total dose of 301 mg/kg.
The test system of assay [21] is MDA-MB-435 (human). The assay is described as follows: Antitumor activity against human MDA-MB-435 cells xenografted in NCR/NU NU mouse assessed as tumor volume measured on day 28 initially dosed at 5 mg/kg, ip qd x 5/week for 1 week and dose schedule adjusted to achieve total dose of 301 mg/kg.
For assay [22], the system named is MDA-MB-435 (human). The assay is described as follows: Antitumor activity against human MDA-MB-435 cells xenografted in NCR/NU NU mouse assessed as tumor volume measured on day 28 initially dosed at 5 mg/kg, ip qd x 5/week for 1 week and was gradually increased to 7 mg/kg x 5/week schedule.
In assay [23] the test system is MDA-MB-435 (human). The assay is described as follows: Antitumor activity against human MDA-MB-435 cells xenografted in NCR/NU NU mouse assessed as tumor volume measured on day 35 initially dosed at 5 mg/kg, ip qd x 5/week for 1 week and was gradually increased to 7 mg/kg x 5/week schedule.
In assay [24] the test system is MDA-MB-435 (human). Briefly: Antitumor activity against human MDA-MB-435 cells xenografted in NCR/NU NU mouse assessed as tumor volume measured on day 42 initially dosed at 5 mg/kg, ip qd x 5/week for 1 week and was gradually increased to 7 mg/kg x 5/week schedule.
Assay [25] deals with MDA-MB-435 (human). The assay is described as follows: Antitumor activity against human MDA-MB-435 cells xenografted in NCR/NU NU mouse assessed as tumor volume measured on day 49 initially dosed at 5 mg/kg, ip qd x 5/week for 1 week and was gradually increased to 7 mg/kg x 5/week schedule.
Assay [26] deals with MDA-MB-435 (human). The assay is described as follows: Antitumor activity against human MDA-MB-435 cells xenografted in NCR/NU NU mouse assessed as tumor volume measured on day 14 initially dosed at 5 mg/kg, ip qd x 5/week for 1 week and was gradually increased to 7 mg/kg x 5/week schedule.
Assay [27] deals with MDA-MB-435 (human). Briefly: Antitumor activity against human MDA-MB-435 cells xenografted in NCR/NU NU mouse assessed as tumor volume measured on day 21 initially dosed at 5 mg/kg, ip qd x 5/week for 1 week and was gradually increased to 7 mg/kg x 5/week schedule.
The test system of assay [28] is MDA-MB-435 (human). Briefly: Antitumor activity against human MDA-MB-435 cells xenografted in NCR/NU NU mouse assessed as tumor volume measured on day 7 initially dosed at 5 mg/kg, ip qd x 5/week for 1 week and was gradually increased to 7 mg/kg x 5/week schedule.

SMILES strings stand for the structures. Bounds are passed on as bounds.

As to `COc1cc2c(=O)n(CCN(CC#N)C(C)C)c3c4cc5c(cc4ncc3c2cc1OC)OCO5`, the Activity in the assay on MDA-MB-435 (human) [1] was determined as 175 mm3; with MDA-MB-435 (human) [5], 314 mm3; with MDA-MB-435 (human) [7] it was 250 mm3; in the assay on MDA-MB-435 (human) [9], 213 mm3; in the assay with MDA-MB-435 (human) [11], 286 mm3; in the assay with MDA-MB-435 (human) [12], 220 mm3. The Activity in assay [13] was under 0.2; in the assay with MDA-MB-435 (human) [14] it was 142 mm3. The IC50 was determined as 1300 nM in assay [2]; 2 nM in assay [3]; 2 nM in the assay with P388; 60 nM in [4]; 43 nM in assay [6]; 6 nM in [8]. This compound registered a concentration for half-maximal inhibition (IC50) in assay [10] of 9 nM.

As for `COc1cc2c(=O)n(CCN(C)CC(N)=O)c3c4cc5c(cc4ncc3c2cc1OC)OCO5`, the IC50 in assay [2] came out at 3500 nM; in assay [3], 3 nM; with P388, 9 nM; in assay [4], 390 nM; in assay [8], 10 nM; in assay [10], 320 nM. The Activity is 147 mm3 in the assay on MDA-MB-435 (human) [15]; 230 mm3 in the assay on MDA-MB-435 (human) [16]; 527 mm3 in the assay with MDA-MB-435 (human) [17]; 178 mm3 in the assay with MDA-MB-435 (human) [18]; 0.3 in [13]; 434 mm3 with MDA-MB-435 (human) [19]. For the same compound, the Activity with MDA-MB-435 (human) [20] worked out at 344 mm3; with MDA-MB-435 (human) [21], 319 mm3.

As to `C#CCN(C)CCn1c(=O)c2cc(OC)c(OC)cc2c2cnc3cc4c(cc3c21)OCO4`, the Activity in the assay on MDA-MB-435 (human) [22] is 284 mm3; with MDA-MB-435 (human) [23], 317 mm3; in the assay with MDA-MB-435 (human) [24], 358 mm3; with MDA-MB-435 (human) [25], 433 mm3; in the assay on MDA-MB-435 (human) [26], 167 mm3; in assay [13], 0.1. The Activity in the assay on MDA-MB-435 (human) [27] is listed as 218 mm3; with MDA-MB-435 (human) [28], 144 mm3. Besides, the 50% inhibitory concentration (IC50) in [2] turned out to be 4500 nM; in assay [3], 8 nM; in the assay on P388 it was 20 nM; in assay [4] it was 400 nM; in assay [6], 70 nM; in assay [10], 34 nM.

What is called IC50 is the concentration that gives 50% inhibition. A lower IC50 goes with higher potency.

Values taken from ChEMBL document CHEMBL1142488, “Synthesis of N-substituted 5-[2-(N-alkylamino)ethyl]dibenzo[c,h][1,6]naphthyridines as novel topoisomerase I-targeting antitumor agents” (Bioorg Med Chem, 2008).
